Assay type in all cases: functional
Experiment [1] deals with Klebsiella pneumoniae. Description: Antibacterial activity against Klebsiella pneumoniae after 16 to 18 hrs by serial dilution method. To be noted: for MIC: Klebsiella pneumoniae.
Experiment [2] relates to Aspergillus flavus. The experiment is described as follows: Antifungal activity against Aspergillus flavus after 16 to 18 hrs by serial dilution method. To be noted: for MIC: Aspergillus flavus. The method in brief:
(§1)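 The test compound was dissolved in DMF and serially diluted. A standard drop of the prepared microbial culture was added to each dilution, and tubes were incubated at 37 °C for 16–18 h. MIC was taken as the highest dilution that stayed clear with no visible turbidity.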

The test system of experiment [3] is Trichophyton mentagrophytes. The experiment is described as follows: Antifungal activity against Trichophyton mentagrophytes after 16 to 18 hrs by serial dilution method. Particulars: for MIC: Trichophyton mentagrophytes.
Experiment [4] deals with Pseudomonas aeruginosa. The experiment is described as follows: Antibacterial activity against Pseudomonas aeruginosa after 16 to 18 hrs by serial dilution method. To be noted: for MIC: Pseudomonas aeruginosa. The method in brief: as §1
Experiment [5] has as its system Escherichia coli. Description: Antibacterial activity against Escherichia coli after 16 to 18 hrs by serial dilution method. To be noted: for MIC: Escherichia coli. The method in brief:
as §1

The subject of experiment [6] is Staphylococcus aureus. Description: Antibacterial activity against Staphylococcus aureus after 16 to 18 hrs by serial dilution method. To be noted: for MIC: Staphylococcus aureus. The method in brief:
as §1

Experiment [7] deals with Aspergillus fumigatus. Description: Antifungal activity against Aspergillus fumigatus after 16 to 18 hrs by serial dilution method. To be noted: for MIC: Aspergillus fumigatus.
The test system of experiment [8] is Talaromyces marneffei. The experiment is described as follows: Antifungal activity against Penicillium marneffei after 16 to 18 hrs by serial dilution method. To be noted: for MIC: Talaromyces marneffei. The method in brief:
as §1

≈ marks a conversion by molar mass, not a printed value. Where only a bound is given, the exact number is not on record here.

Turning to `COc1cc(-c2nnc(-c3ccccc3COc3ccc(C)cc3)o2)cc(OC)c1OC`, the “inhibition zone (IZ)” value turned out to be 16 mm in experiment [1]; 11 mm in experiment [2]; 11 mm in experiment [3]; 16 mm in experiment [4]; 16 mm in experiment [5]; 16 mm in experiment [6]. In addition, the “inhibition zone (IZ)” value in experiment [7] and in experiment [8] was 16 mm throughout. Besides, the MIC in experiment [1] amounted to 6.25 µg/mL (≈ 14.5 µM); in experiment [2] it was 12.5 µg/mL (≈ 28.9 µM); in experiment [3] it was 12.5 µg/mL (≈ 28.9 µM); in experiment [4], 6.25 µg/mL (≈ 14.5 µM); in experiment [5], 6.25 µg/mL (≈ 14.5 µM); in experiment [6], 6.25 µg/mL (≈ 14.5 µM). In addition, the MIC in experiment [7] and in experiment [8] was 6.25 µg/mL (≈ 14.5 µM) each time.

Regarding `COc1cc(-c2nnc(-c3ccccc3COc3ccc(Cl)cc3)o2)cc(OC)c1OC`, the “inhibition zone (IZ)” value in experiment [1], in experiment [2], in experiment [3], in experiment [4], in experiment [5] and in experiment [6] was 16 mm throughout. In addition, the “inhibition zone (IZ)” value in experiment [7] and in experiment [8] was 16 mm in each case. Besides, the MIC in experiment [1], in experiment [2], in experiment [3], in experiment [4], in experiment [5] and in experiment [6] was 6.25 µg/mL (≈ 13.8 µM) throughout. The MIC in experiment [7] and in experiment [8] was 6.25 µg/mL (≈ 13.8 µM) throughout.

For the molecule `Cc1ccc(Cl)c(NCn2nc(-c3ccccc3COc3ccc(Cl)cc3)oc2=S)c1`, the “inhibition zone (IZ)” value in experiment [1], in experiment [2], in experiment [3], in experiment [4], in experiment [5] and in experiment [6] was under 10 mm in each case. Also, the “inhibition zone (IZ)” value in experiment [7] and in experiment [8] was under 10 mm throughout. For the same molecule, the MIC in experiment [1], in experiment [2], in experiment [3], in experiment [4], in experiment [5] and in experiment [6] was 25 µg/mL (≈ 52.9 µM) each time. In addition, the MIC in experiment [7] and in experiment [8] was 25 µg/mL (≈ 52.9 µM) in each case.

For `Cc1ccccc1OCc1ccccc1-c1nnc(-c2ccccc2)o1`, the “inhibition zone (IZ)” value in experiment [1], in experiment [2], in experiment [3], in experiment [4], in experiment [5] and in experiment [6] was under 10 mm in each case. Besides, the “inhibition zone (IZ)” value in experiment [7] and in experiment [8] was under 10 mm throughout. The minimal inhibitory concentration (MIC) in experiment [1], in experiment [2], in experiment [3], in experiment [4], in experiment [5] and in experiment [6] was 25 µg/mL (≈ 73 µM) each time. The minimum inhibitory concentration (MIC) in experiment [7] and in experiment [8] was 25 µg/mL (≈ 73 µM) each time.

With `Cc1cccc(OCc2ccccc2-c2nnc(-c3ccccc3)o2)c1`, the “inhibition zone (IZ)” value in experiment [1], in experiment [2], in experiment [3], in experiment [4], in experiment [5] and in experiment [6] was under 10 mm each time. Also, the “inhibition zone (IZ)” value in experiment [7] and in experiment [8] was under 10 mm throughout. Moreover, the minimal inhibitory concentration (MIC) in experiment [1], in experiment [2], in experiment [3], in experiment [4], in experiment [5] and in experiment [6] was 25 µg/mL (≈ 73 µM) in each case. In addition, the MIC in experiment [7] and in experiment [8] was 25 µg/mL (≈ 73 µM) throughout.

In the case of `Cc1ccc(OCc2ccccc2-c2nnc(-c3ccc(Cl)cc3)o2)cc1`, the “inhibition zone (IZ)” value in experiment [1], in experiment [2], in experiment [3], in experiment [4], in experiment [5] and in experiment [6] was under 10 mm each time. Further, the “inhibition zone (IZ)” value in experiment [7] and in experiment [8] was under 10 mm each time. The minimum inhibitory concentration (MIC) in experiment [1], in experiment [2], in experiment [3], in experiment [4], in experiment [5] and in experiment [6] was 25 µg/mL (≈ 66.3 µM) each time. In addition, the MIC in experiment [7] and in experiment [8] was 25 µg/mL (≈ 66.3 µM) in each case.

In the case of `Clc1ccc(OCc2ccccc2-c2nnc(-c3cccc4ncccc34)o2)cc1`, the “inhibition zone (IZ)” value in experiment [1], in experiment [2], in experiment [3], in experiment [4], in experiment [5] and in experiment [6] was under 10 mm in each case. The “inhibition zone (IZ)” value in experiment [7] and in experiment [8] was under 10 mm in each case. For the same molecule, the MIC in experiment [1], in experiment [2], in experiment [3], in experiment [4], in experiment [5] and in experiment [6] was 25 µg/mL (≈ 60.4 µM) each time. For the same molecule, the MIC in experiment [7] and in experiment [8] was 25 µg/mL (≈ 60.4 µM) each time.

In the case of `Cc1cccc(OCc2ccccc2-c2nnc(-c3cccc4ncccc34)o2)c1`, the “inhibition zone (IZ)” value in experiment [1], in experiment [2], in experiment [3], in experiment [4], in experiment [5] and in experiment [6] was under 10 mm in each case. In addition, the “inhibition zone (IZ)” value in experiment [7] and in experiment [8] was under 10 mm throughout. The MIC in experiment [1], in experiment [2], in experiment [3], in experiment [4], in experiment [5] and in experiment [6] was 25 µg/mL (≈ 63.5 µM) each time. The minimum inhibitory concentration (MIC) in experiment [7] and in experiment [8] was 25 µg/mL (≈ 63.5 µM) in each case.

Regarding `Cc1ccccc1OCc1ccccc1-c1nnc(-c2ccccc2F)o1`, the “inhibition zone (IZ)” value in experiment [1], in experiment [2], in experiment [3], in experiment [4], in experiment [5] and in experiment [6] was 16 mm each time. Further, the “inhibition zone (IZ)” value in experiment [7] and in experiment [8] was 16 mm in each case. In addition, the minimal inhibitory concentration (MIC) in experiment [1], in experiment [2], in experiment [3], in experiment [4], in experiment [5] and in experiment [6] was 6.25 µg/mL (≈ 17.3 µM) each time. The MIC in experiment [7] and in experiment [8] was 6.25 µg/mL (≈ 17.3 µM) in each case.

As to `Cc1cccc(OCc2ccccc2-c2nn(CNc3cc(C)ccc3Cl)c(=S)o2)c1`, the “inhibition zone (IZ)” value in experiment [1], in experiment [2], in experiment [3], in experiment [4], in experiment [5] and in experiment [6] was under 10 mm each time. The “inhibition zone (IZ)” value in experiment [7] and in experiment [8] was under 10 mm throughout. Besides, the minimal inhibitory concentration (MIC) in experiment [1], in experiment [2], in experiment [3], in experiment [4], in experiment [5] and in experiment [6] was 25 µg/mL (≈ 55.3 µM) throughout. Further, the MIC in experiment [7] and in experiment [8] was 25 µg/mL (≈ 55.3 µM) in each case.

As to `Cc1ccc(OCc2ccccc2-c2nnc(SCc3ccc(Cl)cc3)o2)cc1`, the “inhibition zone (IZ)” value in experiment [1], in experiment [2], in experiment [3], in experiment [4], in experiment [5] and in experiment [6] was 11 mm throughout. Also, the “inhibition zone (IZ)” value in experiment [7] and in experiment [8] was 11 mm each time. The minimal inhibitory concentration (MIC) in experiment [1], in experiment [2], in experiment [3], in experiment [4], in experiment [5] and in experiment [6] was 12.5 µg/mL (≈ 29.6 µM) in each case. Besides, the minimum inhibitory concentration (MIC) in experiment [7] and in experiment [8] was 12.5 µg/mL (≈ 29.6 µM) each time.

With `Cc1ccc(OCc2ccccc2-c2nn(CNc3cc(C)ccc3Cl)c(=S)o2)cc1`, the “inhibition zone (IZ)” value in experiment [1], in experiment [2], in experiment [3], in experiment [4], in experiment [5] and in experiment [6] was under 10 mm each time. Also, the “inhibition zone (IZ)” value in experiment [7] and in experiment [8] was under 10 mm in each case. Besides, the MIC in experiment [1], in experiment [2], in experiment [3], in experiment [4], in experiment [5] and in experiment [6] was 25 µg/mL (≈ 55.3 µM) throughout. In addition, the MIC in experiment [7] and in experiment [8] was 25 µg/mL (≈ 55.3 µM) throughout.

What is called MIC is the least concentration at which growth counts as inhibited. The low end stands for a more susceptible organism, the high end for a less susceptible organism.

For the origin of these results see ChEMBL document CHEMBL1275272, “Synthesis, characterization and antimicrobial activity of some disubstituted 1,3,4-oxadiazoles carrying 2-(aryloxymethyl)phenyl moiety” (2010).
